Data on 30 compounds can be found in ChEMBL document CHEMBL3085707, “Solution-phase microwave assisted parallel synthesis of N,N'-disubstituted thioureas derived from benzoic acid: biological evaluation and molecular docking studies” (Eur J Med Chem, 2013).

For one test, the system named is Candida tropicalis. Description: Antifungal activity against Candida tropicalis after 24 to 48 hrs by agar well diffusion method. The format is functional. The procedure, abridged:
(§1)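 Agar well diffusion: 20 mL inoculum added to molten potato dextrose agar and pour-plated, with 6 mm wells cut by cork borer after setting. Inhibition zone measured in mm and scored from + (<1 mm) to ++++ (>6 mm). 2% DMSO in screen medium was the negative control; fluconazole and terbinafine were separate positive controls.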
Background: A growth-free zone around the sample is the usual read-out of agar diffusion tests.

Another test deals with Saccharomyces cerevisiae. The test can be described thus: Antifungal activity against Saccharomyces cerevisiae after 24 to 48 hrs by agar well diffusion method. The format is functional. In a few lines: as §1
The test system of a further test is Aspergillus flavus. The test can be described thus: Antifungal activity against Aspergillus flavus after 24 to 48 hrs by agar well diffusion method. The format is functional. The procedure, abridged:
as §1

The next test deals with Aspergillus niger. Description: Antifungal activity against Aspergillus niger after 24 to 48 hrs by agar well diffusion method. The format is functional. The procedure, abridged: as §1
The test system of test [1] is Radical scavenging activity. Description: Antioxidant activity assessed as DPPH free radical scavenging activity after 30 mins. The format is functional.
The target in the next test is Urease (Canavalia ensiformis, UniProt P07374). The test can be described thus: Inhibition of jack bean urease assessed as ammonia production after 30 mins by indophenol method. The procedure, abridged: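 Indophenol (Weatherburn) ammonia read-out. Enzyme (5 U/mL) and test compound in buffer of 100 mM urea, 1 mM EDTA, 10 mM K2HPO4 and 10 mM […] at pH 8.2, incubated 30 min at 37 °C. Phenol and alkali reagents (NaOH, 0.1% active chloride NaOCl) then added; absorbance read by microplate reader. Run in triplicate; thiourea and acetohydroxamic acid as reference inhibitors.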

Test [2] concerns Radical scavenging activity. Description: Antioxidant activity assessed as DPPH free radical scavenging activity at 1 mM after 30 mins. The format is functional. In general terms: DPPH is a stable violet radical that fades when it is reduced.

Structures are written as SMILES. Calls of active or inactive are those of the source. The rule behind the calls is not given here.

Urease, sequence (P07374 whole entry): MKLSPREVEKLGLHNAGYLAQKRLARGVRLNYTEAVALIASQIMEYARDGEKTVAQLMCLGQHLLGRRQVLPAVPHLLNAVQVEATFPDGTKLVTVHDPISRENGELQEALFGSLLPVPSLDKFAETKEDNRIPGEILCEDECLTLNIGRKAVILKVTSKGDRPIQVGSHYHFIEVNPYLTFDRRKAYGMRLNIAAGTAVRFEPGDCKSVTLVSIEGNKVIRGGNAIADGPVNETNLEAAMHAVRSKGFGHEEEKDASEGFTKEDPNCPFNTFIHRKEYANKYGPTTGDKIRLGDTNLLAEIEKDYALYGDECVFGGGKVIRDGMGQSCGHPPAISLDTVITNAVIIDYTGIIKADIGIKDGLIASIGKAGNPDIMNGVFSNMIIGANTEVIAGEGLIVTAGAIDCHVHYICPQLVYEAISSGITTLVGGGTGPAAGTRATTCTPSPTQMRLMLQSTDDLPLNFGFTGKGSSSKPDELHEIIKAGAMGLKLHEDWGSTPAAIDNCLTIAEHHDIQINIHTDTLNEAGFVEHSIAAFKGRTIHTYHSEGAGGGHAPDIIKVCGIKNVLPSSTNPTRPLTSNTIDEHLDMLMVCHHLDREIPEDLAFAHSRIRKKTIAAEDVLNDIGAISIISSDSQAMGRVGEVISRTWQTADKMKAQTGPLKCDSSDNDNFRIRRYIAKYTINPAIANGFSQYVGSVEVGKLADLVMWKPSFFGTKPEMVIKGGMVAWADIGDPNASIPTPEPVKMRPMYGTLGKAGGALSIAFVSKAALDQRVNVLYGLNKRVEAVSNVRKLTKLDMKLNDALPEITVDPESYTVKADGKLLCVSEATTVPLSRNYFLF

`O=C(NC(=S)Nc1cc(Cl)cc(Cl)c1)c1ccccc1`: the “inhibition zone (IZ)” value in the test with Candida tropicalis, in the test on Saccharomyces cerevisiae, in the test on Aspergillus flavus and with Aspergillus niger was less than 1 mm in each case. Besides, the IC50 – broadly, the concentration needed to halve the response being measured – in test [1] was 27 µM; at Urease, 18.4 µM.
In the case of `O=C(NC(=S)Nc1ccc(C(F)(F)F)cc1)c1ccccc1`, the “inhibition zone (IZ)” value with Candida tropicalis, in the test with Saccharomyces cerevisiae, in the test with Aspergillus flavus and in the test with Aspergillus niger was 3 mm each time. The 50% inhibitory concentration (IC50) amounted to 114 µM in test [1] and 12.2 µM at Urease.
Turning to `COc1ccc(O)c(C(C)(C)C)c1.COc1ccc(O)cc1C(C)(C)C` [BUTYLATED HYDROXYANISOLE], the IC50 in test [1] was found to be 28.2 µM.
In the case of `Cc1cccc(NC(=S)NC(=O)c2ccccc2)c1C`, the “inhibition zone (IZ)” value with Candida tropicalis, in the test on Saccharomyces cerevisiae, in the test on Aspergillus flavus and in the test on Aspergillus niger was less than 1 mm in each case. Moreover, the inhibition (commonly the share of the control response that was lost under treatment) in test [2] amounted to 27%. The half-maximal inhibitory concentration (IC50) at Urease is 3.17 µM.
For the compound `O=C(NC(=S)Nc1ccc(Cl)cc1Cl)c1ccccc1`, the “inhibition zone (IZ)” value with Candida tropicalis is given as 1 mm; with Saccharomyces cerevisiae, 3 mm; in the test with Aspergillus flavus it was 1 mm; with Aspergillus niger, 3 mm. The IC50 was found to be 240 µM in test [1] and 13.2 µM on Urease.
`O=C(NC(=S)Nc1cccc(Cl)c1)c1ccccc1`: the “inhibition zone (IZ)” value in the test on Candida tropicalis, with Saccharomyces cerevisiae, with Aspergillus flavus and in the test on Aspergillus niger was less than 1 mm in each case. Also, the inhibition in test [2] came out at 21%. Also, the IC50 on Urease is 27.3 µM.
`CCCOC(=O)c1cc(O)c(O)c(O)c1` [PROPYL GALLATE]: in test [1], the IC50 came out at 40.8 µM.
For the compound `O=C(NC(=S)NCc1ccccc1)c1ccccc1`, the “inhibition zone (IZ)” value in the test on Candida tropicalis, in the test on Saccharomyces cerevisiae, with Aspergillus flavus and with Aspergillus niger was “inactive” each time. Also, the inhibition in test [2] came out at 22%. In addition, the half-inhibitory concentration (IC50) on Urease worked out at 27.4 µM.
For the compound `O=C(NC(=S)Nc1cccc(F)c1)c1ccccc1`, the “inhibition zone (IZ)” value was less than 1 mm in the test with Candida tropicalis, 1 mm in the test on Saccharomyces cerevisiae, less than 1 mm in the test with Aspergillus flavus and 1 mm with Aspergillus niger. Also, in test [2], the inhibition was 38%. The IC50 at Urease is 3.52 µM.
As to `CCCCc1ccc(NC(=S)NC(=O)c2ccccc2)cc1`, the “inhibition zone (IZ)” value in the test on Candida tropicalis, in the test on Saccharomyces cerevisiae, in the test on Aspergillus flavus and in the test with Aspergillus niger was less than 1 mm throughout. Besides, the IC50 in test [1] amounted to 676 µM; at Urease it was 47.2 µM.
Regarding `NC(N)=S` [THIOUREA], the IC50 at Urease turned out to be 22.3 µM.
Take `Cc1ccc(NC(=S)NC(=O)c2ccccc2)cc1`: the “inhibition zone (IZ)” value in the test on Candida tropicalis, with Saccharomyces cerevisiae, with Aspergillus flavus and with Aspergillus niger was 1 mm throughout. Further, the IC50 in test [1] was found to be 23.3 µM; at Urease, 6.23 µM.
In the case of `O=C(NC(=S)Nc1ccccc1Cl)c1ccccc1`, the “inhibition zone (IZ)” value in the test with Candida tropicalis, with Saccharomyces cerevisiae, with Aspergillus flavus and in the test with Aspergillus niger was less than 1 mm each time. Besides, in test [2], the inhibition is 26%. In addition, at Urease, the IC50 worked out at 41.2 µM.
As for `O=C(NC(=S)Nc1c(Cl)c(Cl)cc(Cl)c1Cl)c1ccccc1`, the “inhibition zone (IZ)” value with Candida tropicalis, in the test with Saccharomyces cerevisiae, in the test on Aspergillus flavus and with Aspergillus niger was 3 mm in each case. Further, in test [2], the inhibition is 31%. Moreover, the IC50 on Urease came out at 74.9 µM.
Take `O=C(NC(=S)Nc1cccc(Cl)c1Cl)c1ccccc1`: the “inhibition zone (IZ)” value in the test on Candida tropicalis, in the test on Saccharomyces cerevisiae, with Aspergillus flavus and with Aspergillus niger was less than 1 mm each time. Moreover, the IC50 is 29.5 µM in test [1] and 32.2 µM at Urease.
Consider `O=C(NC(=S)Nc1ccccc1)c1ccccc1` [N-(PHENYLCARBAMOTHIOYL)BENZAMIDE], for which the “inhibition zone (IZ)” value in the test with Candida tropicalis, in the test with Saccharomyces cerevisiae, in the test with Aspergillus flavus and in the test on Aspergillus niger was “inactive” in each case. In addition, the values for the half-maximal inhibitory concentration (IC50) (in test [1]; on Urease) were 769 µM and 14.1 µM, respectively.
For `O=C(NC(=S)Nc1cc(Cl)ccc1Cl)c1ccccc1`, the “inhibition zone (IZ)” value with Candida tropicalis, in the test on Saccharomyces cerevisiae, in the test with Aspergillus flavus and with Aspergillus niger was less than 1 mm each time. Also, the IC50 in test [1] amounted to 30.7 µM; on Urease it was 4.54 µM.
With `O=C(NC(=S)NC1CCCCC1)c1ccccc1`, the “inhibition zone (IZ)” value with Candida tropicalis, with Saccharomyces cerevisiae, in the test with Aspergillus flavus and with Aspergillus niger was less than 1 mm in each case. Further, the inhibition in test [2] stood at 28%. Besides, at Urease, the IC50 is 53.2 µM.
Consider `CN(C/C=C/C#CC(C)(C)C)Cc1cccc2ccccc12` [TERBINAFINE], for which the “inhibition zone (IZ)” value in the test on Candida tropicalis, in the test on Saccharomyces cerevisiae, in the test with Aspergillus flavus and in the test with Aspergillus niger was 3 mm throughout.
With `COc1cccc(NC(=S)NC(=O)c2ccccc2)c1`, the “inhibition zone (IZ)” value in the test on Candida tropicalis, in the test on Saccharomyces cerevisiae, with Aspergillus flavus and in the test with Aspergillus niger was 3 mm in each case. The IC50 in test [1] came to 805 µM; at Urease it was 12.8 µM.
As for `O=C(NC(=S)Nc1ccc(Cl)c(Cl)c1)c1ccccc1`, the “inhibition zone (IZ)” value with Candida tropicalis, with Saccharomyces cerevisiae, with Aspergillus flavus and in the test on Aspergillus niger was less than 1 mm each time. Moreover, the IC50 in test [1] turned out to be 70 µM; at Urease, 5.51 µM.
For `O=C(NC(=S)Nc1ccccc1C(F)(F)F)c1ccccc1`, the “inhibition zone (IZ)” value in the test on Candida tropicalis is given as 3 mm; in the test on Saccharomyces cerevisiae, 1 mm; with Aspergillus flavus it was 3 mm; with Aspergillus niger, 1 mm. The inhibition in test [2] is 38%. Also, the IC50 at Urease was determined as 38.2 µM.
In the case of `O=C(NC(=S)Nc1cccc(C(F)(F)F)c1)c1ccccc1`, the “inhibition zone (IZ)” value in the test with Candida tropicalis was determined as 1 mm; in the test on Saccharomyces cerevisiae it was 3 mm; in the test with Aspergillus flavus, 1 mm; with Aspergillus niger it was 3 mm. The inhibition in test [2] came out at 34%. Besides, the concentration for half-maximal inhibition (IC50) at Urease was determined as 39.6 µM.
Turning to `O=C(NC(=S)Nc1c(Cl)cccc1Cl)c1ccccc1`, the “inhibition zone (IZ)” value in the test with Candida tropicalis, with Saccharomyces cerevisiae, with Aspergillus flavus and in the test with Aspergillus niger was 1 mm in each case. Moreover, in test [2], the inhibition is 29%. At Urease, the IC50 came to 4.27 µM.
For `O=C(NC(=S)Nc1ncccn1)c1ccccc1`, the “inhibition zone (IZ)” value in the test with Candida tropicalis and in the test on Aspergillus flavus was “inactive” in each case. Also, the “inhibition zone (IZ)” value in the test on Saccharomyces cerevisiae and in the test on Aspergillus niger was less than 1 mm in each case. Also, the figures for the IC50 (in test [1]; on Urease) were 276 µM and 8.21 µM, respectively.
Take `O=C(NC(=S)Nc1ccc(Cl)cc1)c1ccccc1`: the “inhibition zone (IZ)” value in the test on Candida tropicalis, in the test with Saccharomyces cerevisiae, in the test on Aspergillus flavus and in the test with Aspergillus niger was 1 mm each time. Also, the IC50 in test [1] is 265 µM; on Urease, 35.3 µM.
With `Cc1cc(C)c(NC(=S)NC(=O)c2ccccc2)c(C)c1`, the “inhibition zone (IZ)” value in the test with Candida tropicalis is recorded as 1 mm; with Saccharomyces cerevisiae, less than 1 mm; in the test on Aspergillus flavus, 1 mm; with Aspergillus niger, less than 1 mm. Also, the inhibition in test [2] was 24%. Also, the half-inhibitory concentration (IC50) at Urease came to 8.11 µM.
Take `O=C(NC(=S)Nc1ccc(F)cc1)c1ccccc1`: the “inhibition zone (IZ)” value in the test on Candida tropicalis, in the test on Saccharomyces cerevisiae, with Aspergillus flavus and with Aspergillus niger was 3 mm throughout. The inhibition in test [2] was determined as 31%. In addition, at Urease, the IC50 turned out to be 41.2 µM.
Take `O=C(NC(=S)NCc1ccccc1Cl)c1ccccc1`: the “inhibition zone (IZ)” value in the test with Candida tropicalis, in the test with Saccharomyces cerevisiae, with Aspergillus flavus and in the test with Aspergillus niger was less than 1 mm in each case. Further, the inhibition in test [2] is 36%. Also, at Urease, the IC50 stood at 35.3 µM.
Regarding `OC(Cn1cncn1)(Cn1cncn1)c1ccc(F)cc1F` [FLUCONAZOLE], the “inhibition zone (IZ)” value in the test with Candida tropicalis, in the test on Saccharomyces cerevisiae, in the test with Aspergillus flavus and in the test on Aspergillus niger was 3 mm each time.
